Measured values as given in ChEMBL document CHEMBL5104176 (J Med Chem, 2022).

Legend:
D(2) dopamine receptor = D(2) dopamine receptor (Homo sapiens, UniProt P14416); experiment: Displacement of [3H]N-methylspiperone from human D2L receptor expressed in HEK293T cell membrane incubated for 1 hr by MicroBeta scintillation counting method; assay type: cell membranes
Method in brief: (§1)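 Membranes from stably transfected HEK293 cells (hD2L, hD3 or hD4.4), 20 μg (D2, D3) or 30 μg (D4) protein/well. Incubated 1 h at room temperature in EBSS binding buffer, pH 7.4, with 0.4 nM [3H]N-methylspiperone and 10 half-log dilutions in triplicate. 10 μM (+)-butaclamol defines nonspecific binding. GF filtration, scintillation counting.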

D(3) dopamine receptor = D(3) dopamine receptor (Homo sapiens, UniProt P35462); experiment: Displacement of [3H]N-methylspiperone from human D3R receptor expressed in HEK293T cell membrane incubated for 1 hr by MicroBeta scintillation counting method; assay type: cell membranes
Method in brief: as §1, with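 “counting. Ki by Cheng–Prusoff from ≥3 experiments; selectivity is the Ki ratio.” for “counting.”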

D(4) dopamine receptor = biological target: T1, D(4) dopamine receptor (Homo sapiens, UniProt P21917); experiment: Displacement of [3H]N-methylspiperone from human D4.4 receptor expressed in HEK293T cell membrane incubated for 1 hr by MicroBeta scintillation counting method; assay type: cell membranes
T1 sequence (P21917 whole entry): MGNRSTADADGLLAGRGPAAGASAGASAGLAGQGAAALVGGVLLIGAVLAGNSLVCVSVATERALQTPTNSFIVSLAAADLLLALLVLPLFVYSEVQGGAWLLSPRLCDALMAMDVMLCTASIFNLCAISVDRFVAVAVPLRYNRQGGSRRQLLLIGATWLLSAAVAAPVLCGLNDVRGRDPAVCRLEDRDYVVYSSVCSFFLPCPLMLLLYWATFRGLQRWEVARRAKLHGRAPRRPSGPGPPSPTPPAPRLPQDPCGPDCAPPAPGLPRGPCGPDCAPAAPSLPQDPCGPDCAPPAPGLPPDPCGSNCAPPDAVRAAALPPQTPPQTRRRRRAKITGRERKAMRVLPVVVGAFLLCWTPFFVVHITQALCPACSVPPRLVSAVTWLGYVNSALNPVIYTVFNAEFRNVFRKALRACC

[1] = Selectivity ratio of Ki for displacement of [3H]N-methylspiperone from human D3R expressed in HEK293T cell membrane to Ki for displacement of [3H]N-methylspiperone from human D4.4 receptor expressed in HEK293T cell membrane
[2] = Selectivity ratio of Ki for displacement of [3H]N-methylspiperone from human D2L receptor expressed in HEK293T cell membrane to Ki for displacement of [3H]N-methylspiperone from human D4.4 receptor expressed in HEK293T cell membrane

Chain of D(3) dopamine receptor (P35462 whole entry): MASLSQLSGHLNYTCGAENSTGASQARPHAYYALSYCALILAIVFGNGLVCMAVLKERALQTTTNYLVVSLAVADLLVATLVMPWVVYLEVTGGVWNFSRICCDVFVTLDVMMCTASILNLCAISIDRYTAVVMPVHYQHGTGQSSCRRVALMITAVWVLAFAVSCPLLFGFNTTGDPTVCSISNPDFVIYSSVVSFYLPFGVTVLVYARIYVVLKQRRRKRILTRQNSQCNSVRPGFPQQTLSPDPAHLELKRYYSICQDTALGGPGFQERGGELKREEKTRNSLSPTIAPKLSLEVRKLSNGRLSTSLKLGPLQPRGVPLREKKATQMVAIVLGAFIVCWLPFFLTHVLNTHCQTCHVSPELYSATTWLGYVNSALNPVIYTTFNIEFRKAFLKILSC
Chain of D(2) dopamine receptor (P14416 whole entry): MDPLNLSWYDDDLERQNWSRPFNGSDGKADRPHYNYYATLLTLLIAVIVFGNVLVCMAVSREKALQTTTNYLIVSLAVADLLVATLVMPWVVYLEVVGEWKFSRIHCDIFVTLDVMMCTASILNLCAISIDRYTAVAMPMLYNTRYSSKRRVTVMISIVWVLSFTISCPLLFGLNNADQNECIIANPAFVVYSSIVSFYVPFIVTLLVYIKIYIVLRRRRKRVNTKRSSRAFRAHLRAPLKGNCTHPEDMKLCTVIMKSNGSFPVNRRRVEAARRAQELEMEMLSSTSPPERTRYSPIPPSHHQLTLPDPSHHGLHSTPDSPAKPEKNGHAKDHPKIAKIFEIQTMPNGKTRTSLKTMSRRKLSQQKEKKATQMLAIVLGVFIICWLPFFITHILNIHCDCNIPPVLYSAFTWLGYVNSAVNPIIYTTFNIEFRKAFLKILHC

SMILES | Ki (D(2) dopamine receptor) | Ki (D(3) dopamine receptor) | Ki (D(4) dopamine receptor) | Ratio Ki [1] | Ratio Ki [2]
c1ccc(N2CCN(CCCN3CCCc4ccccc43)CC2)cc1 | 708 nM | 562 nM | 2.63 nM | 214 | 269
COc1cccc(N2CCN(CCCN3C(=O)CCc4ccccc43)CC2)c1 | 3090 nM | 1550 nM | 4.17 nM | 372 | 741
COc1ccccc1N1CCN(CCCN2C(=O)CCc3ccccc32)CC1 | 81.3 nM | 100 nM | 0.617 nM | 162 | 132
O=C1CCc2ccccc2N1CCCN1CCN(c2ccccc2[N+](=O)[O-])CC1 | 132 nM | 129 nM | 0.407 nM | 316 | 324
c1ccc(N2CCN(CCCc3nc4ccccc4o3)CC2)cc1 | 1700 nM | 813 nM | 37.2 nM | 22 | 46
c1ccc(N2CCN(CCCc3nc4ccccc4s3)CC2)cc1 | 1780 nM | 692 nM | 10.2 nM | 68 | 174
c1ccc(N2CCN(CCCn3ccc4ccccc43)CC2)cc1 | 724 nM | 490 nM | 1.91 nM | 257 | 380
CCCCC1CCN(CCCN2C(=O)CCc3ccccc32)CC1 |  |  |  | 631 | 691
O=C1CCc2ccccc2N1CCCN1CCN(c2ccc([N+](=O)[O-])cc2)CC1 | 24000 nM | 11000 nM | 6.61 nM | 1660 | 3630
Cc1ccccc1N1CCN(CCCN2C(=O)CCc3ccccc32)CC1 | 398 nM | 275 nM | 1.35 nM | 204 | 295
c1ccc(N2CCN(CCCc3nc4ccccc4[nH]3)CC2)cc1 | 6170 nM | 832 nM | 30.2 nM | 28 | 204
N#Cc1ccccc1N1CCN(CCCN2C(=O)CCc3ccccc32)CC1 | 355 nM | 339 nM | 1.07 nM | 316 | 331
O=C1CCc2ccccc2N1CCN1CCN(c2ccccc2)CC1 | 12900 nM | 1070 nM | 63.1 nM | 17 | 204
O=C1CCc2ccccc2N1CCCN1CCN(c2cccc([N+](=O)[O-])c2)CC1 | 2510 nM | 1260 nM | 3.55 nM | 355 | 708
O=C1CCc2ccccc2N1CCCN1CCN(c2ccccc2)CC1 |  |  |  | 457 | 380
Cc1cccc(N2CCN(CCCN3C(=O)CCc4ccccc43)CC2)c1 | 1450 nM | 794 nM | 1.78 nM | 447 | 813
c1ccc(N2CCN(CCCn3cnc4ccccc43)CC2)cc1 | 12000 nM | 8910 nM | 12.3 nM | 719 | 977
O=C1CCc2ccccc2N1CCCCN1CCN(c2ccccc2)CC1 | 1120 nM | 81.3 nM | 4.27 nM | 19 | 263
O=C1CCc2ccccc2N1CCCN1CCN(c2ccc(Cl)c(Cl)c2)CC1 | 955 nM | 631 nM | 0.871 nM | 725 | 1100
O=C1CCc2ccccc2N1CCCN1CCN(c2cccc(Cl)c2Cl)CC1 |  | 21.4 nM | 0.692 nM |  | 
O=C1CCc2ccccc2N1CCCN1CCN(c2ncccn2)CC1 | 3980 nM | 2290 nM | 4.47 nM | 513 | 891
O=C1CCc2ccccc2N1CCCN1CCN(c2ccc(Cl)cc2Cl)CC1 | 550 nM | 501 nM | 0.676 nM | 744 | 827
O=C1CCc2ccccc2N1CCCCCN1CCN(c2ccccc2)CC1 | 282 nM | 195 nM | 23.4 nM | 8 | 12
